These results are taken from article PMC3960632 (British Journal of Cancer, 2014).

One data set has as its system recombinant AKR1C1-4. Conditions: ref Hebert et al, 2013; cited from earlier work.
The next data set deals with primary CLL cells. As to the kind of experiment: Primary CLL cell apoptosis. The format is cell-based, human. Particulars: 24 h; 0.5 mM BEZ, 5 μM MPA, 5.1 μM 4-MDDT; n=4 samples. Put shortly: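 Patient blood mononuclear cells isolated on Ficoll, with consent and ethical approval. Co-cultured 10:1 on non-CD40L-expressing L-cell fibroblast stroma in 96-well plates. Treated in triplicate for 24 h against solvent control. Viability read by annexin V/propidium iodide staining and flow cytometry; n=4 patient samples ± s.e.m.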

The test system of data set [1] is HL-60, K562 and KG1a AML cell lines. As to the kind of experiment: Cumulative cell counts / viability of AML cell lines. The format is cell-based. Conditions: 7 days, 5 μM MPA, 50 μM 4-MDDT. Put shortly: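 HL60, K562 and KG1a cells kept in RPMI-1640 with L-glutamine, 10% heat-inactivated FBS and penicillin/streptomycin at 37 °C, 5% CO2, passaged every 2 days at 0.25–1.5 × 10^6 cells/ml. Treated 7 days at 1 × 10^4 cells/well or 0.25 × 10^6 cells/ml in flasks, with DMSO/ethanol solvent controls. Cumulative viable counts by manual counting or flow cytometry with viable gates and counting beads. Mean of ≥3 experiments ± s.e.m.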

The next data set has as its system HL-60 cells. As to the kind of experiment: HL-60 differentiation. The data set is classed as cell-based. Particulars: 5 μM MPA, 50 μM 4-MDDT. The essentials: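 HL-60 cells grown in RPMI-1640 with 10% heat-inactivated FBS at 37 °C, 5% CO2. Treated 7 days and re-fed and re-treated every 2 days, with solvent controls. At day 7, PE-CD11b staining read by flow cytometry, mean of ≥3 experiments ± s.e.m. Cytospins from 75–100 μl of culture were air-dried, methanol-fixed and Jenner–Giemsa stained for morphology.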

The next data set addresses T1, recombinant AKR1C3 (Homo sapiens, UniProt P42330).
T1 sequence (P42330 1-323): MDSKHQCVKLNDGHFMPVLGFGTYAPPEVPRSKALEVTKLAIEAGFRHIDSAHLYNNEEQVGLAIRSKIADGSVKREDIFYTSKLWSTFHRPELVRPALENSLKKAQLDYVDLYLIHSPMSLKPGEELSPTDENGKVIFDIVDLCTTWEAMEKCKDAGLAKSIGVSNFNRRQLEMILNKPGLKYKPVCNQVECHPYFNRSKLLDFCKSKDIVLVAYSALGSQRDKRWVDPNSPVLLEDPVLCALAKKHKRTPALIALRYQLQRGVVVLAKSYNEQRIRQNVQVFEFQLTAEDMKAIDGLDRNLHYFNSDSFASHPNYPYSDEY
As to the kind of experiment: AKR1C-diaphorase. The format is biochemical. Particulars: freshly prepared solution.

The nature of data set [2]: Stability of the DMSO solution. The data set is classed as physicochemical. Particulars: solution in DMSO.

With `O=C(O)c1cccc(S(=O)(=O)N2CCc3ccccc3C2)c1` [A1, 3-(3,4-dihydro-1H-isoquinoline-2-sulphonyl)-benzoic acid], in the data set on recombinant AKR1C1-4, the “AKR1C3 selectivity in the CRT screen” value was “AKR1C3-selective inhibitors”.

Consider `O=C(N1CCOCC1)N1CCN(c2ccc(Cl)cc2)CC1` [A9, [4-(4-chloro-phenyl)-piperazin-1-yl]-morpholin-4-yl-methanone], for which the “AKR1C3 selectivity in the CRT screen” value in the data set on recombinant AKR1C1-4 was “AKR1C3-selective inhibitors”.

For the compound `CC(C)(Oc1ccc(CCNC(=O)c2ccc(Cl)cc2)cc1)C(=O)O` [BEZ, bezafibrate], the “apoptosis of CLL cells, single agent” value with primary CLL cells is “neither BEZ nor MPA as single agents markedly increased apoptosis”.

In the case of `CC(=O)O[C@]1(C(C)=O)CC[C@H]2[C@@H]3C[C@H](C)C4=CC(=O)CC[C@]4(C)[C@H]3CC[C@@]21C` [MPA, medroxyprogesterone acetate], the “AML cell killing when combined with BEZ” value in data set [1] (with 0.5 mM BEZ, NCI compounds at 10 times the IC50, 10 μM A1/A6/A9) is on record as “greatly enhanced AML cell killing”. In addition, the “anti-proliferative effect, agent alone” value in data set [1] (NCI compounds at 10 times the IC50) is “moderate but statistically anti-proliferative effect”. Also, the “HL-60 cell differentiation in response to ATRA” value in the data set on HL-60 cells (day 7, with 10 nM ATRA) is listed as “promoted the differentiation of HL-60 cells”. In the data set with HL-60 cells (day 7, with 0.5 mM BEZ), the “HL-60 cell differentiation (CD11b, phenotypic changes) combined with BEZ” value is on record as “strongly promoted HL-60 cell differentiation”. For the same compound, the “apoptosis of CLL cells, single agent” value in the data set with primary CLL cells is “neither BEZ nor MPA as single agents markedly increased apoptosis”.

Consider `CN(C)[C@@H]1C(O)=C(C(N)=O)C(=O)[C@@]2(O)C(O)=C3C(=O)c4c(O)cccc4[C@@](C)(O)[C@H]3C[C@@H]12` [tetracycline], for which the AKR1C3-inhibitory activity entry on recombinant AKR1C3 is “no AKR1C3-inhibitory activity”. In data set [2], the chemical stability entry is on record as “rapid conversion of the dissolved tetracycline to an unknown breakdown product”.
